# Rows were chosen to be rich in hits. Some 3.6% of all compounds tested hit in one or more screens of this group.
# HSF1 inhib: HSF1 inhibition | NIH3T3-HGL HSE-luciferase, MG132-induced, luminescence 8 h; stronger effect = lower value | activity change, negative = inhibition, % at 7.5 µM (by protocol) | 300,000 compounds, 0.77% hits;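 active means more than half of replicate wells show activity change below -50%, luminescence cut by over half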;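 further: luciferase reports HSF-1 transcriptional activity via heat shock element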
# Hsp70 activator: switches on Hsp70 transcription; 200,000 compounds, 0.04% hits; AID 1203; HeLa Hsp70 promoter luciferase reporter, luminescence; scaled: vehicle 0, proteasome-inhibitor control 100%; activation, % at 10 µM;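 active means activation above the mean across all tested compounds plus 3 SD, cutoff set per campaign, cut at about 5.5% in these data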
# PERK inhibitor: inhibitors of human PERK kinase; Q9NZJ5; AID 1416; 220,000 compounds, 0.17% hits; inhibition, % at 5.6 µM; CHO PERK-DD fusion, SEAP luminescence translation reporter;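 active means inhibition above the mean inhibition of all tested compounds plus 3 SD, set separately per screening campaign, cut at about 2.9% in these data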;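 further: PERK kinase domain activated by AP20187 dimerizer at 100 nM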
# PolyA inhibitor: blocks polyadenylation in yeast reporter cells; S. cerevisiae SKY197-pL101 polyadenylation reporter, beta-gal luminescence; efflux-impaired pdr1/pdr3 knockout yeast; score 100 = 6 SD above DMSO; activity score, % at 12 µM; 300,000 compounds, 0.02% hits;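 active means lowest replicate activity score at least 50, where 100 means six control SD above control mean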;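 further: yeast exposed to compound for 9 h at 30 °C; higher score means more reporter readthrough which indicates perturbed polyadenylation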
# AHR act: activates the human aryl hydrocarbon receptor | P35869 | AHR-responsive luciferase reporter cells, luminescence | activation, % at 5 µM | 320,000 compounds, 2.5% hits | AID 2796; in the data active means activation above about 47%
# STAT3 act: increases IL-6 driven STAT3 reporter signal; U3A cells, IL-6 STAT3-luciferase reporter, luminescence; 100% = signal with IL-6 EC80 alone; activation (% of control), % at 5.6 µM; 190,000 compounds, 0.91% hits;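 active means activation above the screen-wide mean of compound activation plus 3 SD, cut at about 130% in these data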
#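 Detection: reporter luminescence signal / Assay system: STAT1-lacking human U3A cells, STAT3 luciferase reporter / Incubation: compound pre-incubation 1 h before IL-6, then 6 h stimulation at 37 °C / Control set: IL-6-only high control / Read-out: % activation relative to IL-6 control / Probe or stimulus: Interleukin-6, 33 ng/mL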
# A number is an active result; - = inactive; . = no result shown.
SMILES,HSF1 inhib,Hsp70 activator,PERK inhibitor,PolyA inhibitor,AHR act,STAT3 act
COc1ccccc1NC(=O)c1sc(Cl)nc1C,-,.,.,-,70.2,.
CC(C)Oc1ccc(C(=O)Nc2cccc3cccnc23)cc1,-,-,-,-,-,-
CC(C)C(=O)Nc1nc2cc3c(cc2s1)OCO3,-,-,-,-,66,-
Nc1nc(CSc2n[nH]c(-c3ccccc3)n2)nc(Nc2ccccc2)n1,-,-,-,-,-,-
COc1ccc(C(=O)Nc2nnc(C(F)(F)F)s2)cc1,-,-,-,-,58.6,-
CCc1ccc(CN(C)C(=O)c2cc(COc3cc(C)c(Cl)c(C)c3)on2)nc1,-,.,.,-,-,.
O=C(Nc1ccc2c(c1)OCO2)C(c1ccccc1)N1CCC2(CC1)OCCO2 (configuration not stated),-,-,-,-,-,-
COc1ccccc1/C=C/C=N/NC(=O)CCn1nnc2ccccc21,-,-,-,-,66.4,-
O=C(/C=C/Nc1cccc(O)c1)c1ccccc1,-,-,-,-,-,-
O=C(Nc1ccc(F)cc1F)c1cc2nc3c(c(C(F)(F)F)n2n1)CCCC3,-55,-,-,-,-,-
CCC1CCCCN1CCCNC(=O)c1ccc(CS(=O)(=O)Cc2ccc(Cl)cc2)o1 (configuration not stated),-,.,.,-,-,.
COc1cc(/C=N/n2cc(-c3ccccc3)[nH]c2=S)cc(OC)c1O,-,.,-,-,-,.
CCOc1ccc(N(CC(=O)NCc2ccccc2C)S(C)(=O)=O)cc1,-,.,.,-,-,.
Fc1ccccc1NC(=S)N(CCCN1CCOCC1)Cc1cccnc1,-,-,-,-,-,-
Nc1ccccc1C(=O)NNC1=C(C(=O)C(F)(F)F)CCC1,-52.3,.,-,-,-,.
Cc1cc(C)n(-c2ccc(C(=O)OCC(=O)Nc3cc(Cl)ccc3[N+](=O)[O-])cc2)n1,-,-,-,-,-,134.3
O=C(Cn1nc2ccccc2n1)N/N=C/c1cc([N+](=O)[O-])ccc1O,-53.3,-,-,-,-,-
COCc1nnc(NC(=O)C2CC(=O)N(CCc3ccc(F)cc3)C2)s1 (configuration not stated),-,.,.,-,-,.
COc1cc(C(=O)NCC2CCCO2)cc(Br)c1OCc1ccccc1 (configuration not stated),.,.,.,.,-,.
O=C1NC(c2ccc(Br)cc2)Nc2sc3c(c21)CCC3 (configuration not stated),-,-,-,-,77.0,-
O=C(O)CCCNC(=O)c1nn(Cc2ccccc2)c(=O)c2ccccc12,-,.,.,-,-,.
CCOC(=O)/C=C/C(=O)Nc1ccccc1-c1ccccc1NC(=O)/C=C/C(=O)OCC,-56.2,-,-,-,-,-
CCC(=O)Nc1nnc(S(=O)(=O)N(C)c2ccccc2)s1,-,.,.,-,.,.
CCN(CC(=O)c1c(N)n(C)c(=O)n(C)c1=O)c1cccc2ccccc12,-,-,-,-,50.0,-
O=C(CSc1ccccn1)N/N=C/c1c[nH]c2ccccc12,-,-,-,-,-,-
SMILES,HSF1 inhib,Hsp70 activator,PERK inhibitor,PolyA inhibitor,AHR act,STAT3 act
COC(=O)CCCC(=O)NC1CCCc2c1cnn2-c1ccc(F)cc1F (configuration not stated),-,.,.,-,-,.
COc1ccc2[nH]c3c(N4CCC(O)(c5cccc(C(F)(F)F)c5)CC4)ncnc3c2c1,-,-,-,-,68.0,-
C/C(=N\NC(=O)c1c[nH]c2ccccc12)c1ccc2c(c1)OCO2,-,-,-,-,93.3,-
Cc1cc2nn(-c3ccccc3)nc2cc1NC(=O)c1cccs1,-,-,-,-,68.4,-
COc1cc(NC(=O)C/C(C)=N/NC(=O)c2cccc(O)c2)c(OC)cc1Cl,-,-,-,-,81.6,-
CCOC(=O)c1c(/N=C/N(C)C)sc(/C=N/Nc2ccccc2)c1-c1ccc(Cl)cc1,-,-,-,-,92.1,-
Cc1oc(C(=O)O)cc1COc1ccc2c3c(c(=O)oc2c1C)CCC3,-60,-,-,-,-,-
C=CCSc1nc2sc3c(c2c(=O)n1CC)CCc1ccccc1-3,-,-,-,.,56.3,-
O=C(NN1CCOCC1)c1cc(-c2ccc(Br)cc2)nc2ccccc12,-,-,-,-,58,-
Cc1cc(Cl)c2ccc(Cl)cc2n1,-,.,-,-,-,.
COc1cc(NC(=S)NC(=O)CCc2ccccc2)cc(OC)c1,-,.,.,-,-,.

# Source: PubChem
